Measurements from ChEMBL document CHEMBL1139352, “Synthesis and evaluation of novel inhibitors of Pim-1 and Pim-2 protein kinases” (J Med Chem, 2009).

Experiments:
[1] = biological target: Hepatocyte growth factor receptor (Homo sapiens) (UniProt P08581); assay: Inhibition of MET at 5 uM
[2] = biological target: Glycogen synthase kinase-3 beta (Homo sapiens) (UniProt P49841); assay: Inhibition of GSK3-beta at 5 uM
[3] = biological target: RAF proto-oncogene serine/threonine-protein kinase (Homo sapiens) (UniProt P04049); assay: Inhibition of c-Raf at 5 uM
[4] = test system: Mus musculus; assay: Toxicity in Swiss Webster mouse assessed as alkaline phosphatase level at 3 mg/kg, ip daily for 7 days measured after 7 days; assay type: organism-based; design: dose 3 mg/kg, route intraperitoneal; conditions: in vivo, 168 h
[5] = biological target: Ribosomal protein S6 kinase beta-1 (Homo sapiens) (UniProt P23443); assay: Inhibition of p70S6K at 5 uM
[6] = biological target: Epidermal growth factor receptor (Homo sapiens) (UniProt P00533); assay: Inhibition of EGFR at 5 uM
[7] = test system: Mus musculus; assay: Toxicity in Swiss Webster mouse assessed as monocyte count at 3 mg/kg, ip daily for 7 days measured after 7 days; assay type: organism-based; design: dose 3 mg/kg, route intraperitoneal; conditions: in vivo, 168 h
[8] = test system: Mus musculus; assay: Toxicity in Swiss Webster mouse assessed as lymphocyte count at 50 mg/kg, ip daily for 7 days measured after 7 days; assay type: organism-based; design: dose 50 mg/kg, route intraperitoneal; conditions: in vivo, 168 h
[9] = test system: Mus musculus; assay: Toxicity in Swiss Webster mouse assessed as granulocyte count at 10 mg/kg, ip daily for 7 days measured after 7 days; assay type: organism-based; design: dose 10 mg/kg, route intraperitoneal; conditions: in vivo, 168 h
[10] = test system: Mus musculus; assay: Toxicity in Swiss Webster mouse assessed as Na+ level at 3 mg/kg, ip daily for 7 days measured after 7 days; assay type: organism-based; design: dose 3 mg/kg, route intraperitoneal; conditions: in vivo, 168 h
[11] = biological target: Tyrosine-protein kinase BTK (Homo sapiens) (UniProt Q06187); assay: Inhibition of BTK at 5 uM
[12] = test system: Mus musculus; assay: Toxicity in Swiss Webster mouse assessed as hemoglobin level at 10 mg/kg, ip daily for 7 days measured after 7 days; assay type: organism-based; design: dose 10 mg/kg, route intraperitoneal; conditions: in vivo, 168 h
[13] = biological target: Cyclin-dependent kinase 2 (Homo sapiens) (UniProt P24941); assay: Inhibition of CDK2 at 5 uM
[14] = biological target: RAC-beta serine/threonine-protein kinase (Homo sapiens) (UniProt P31751); assay: Inhibition of AKT2 at 5 uM
[15] = biological target: Fibroblast growth factor receptor 1 (Homo sapiens) (UniProt P11362); assay: Inhibition of FGFR1 at 5 uM
Sequence of Fibroblast growth factor receptor 1 (Homo sapiens) (P11362 22-822 limits assumed): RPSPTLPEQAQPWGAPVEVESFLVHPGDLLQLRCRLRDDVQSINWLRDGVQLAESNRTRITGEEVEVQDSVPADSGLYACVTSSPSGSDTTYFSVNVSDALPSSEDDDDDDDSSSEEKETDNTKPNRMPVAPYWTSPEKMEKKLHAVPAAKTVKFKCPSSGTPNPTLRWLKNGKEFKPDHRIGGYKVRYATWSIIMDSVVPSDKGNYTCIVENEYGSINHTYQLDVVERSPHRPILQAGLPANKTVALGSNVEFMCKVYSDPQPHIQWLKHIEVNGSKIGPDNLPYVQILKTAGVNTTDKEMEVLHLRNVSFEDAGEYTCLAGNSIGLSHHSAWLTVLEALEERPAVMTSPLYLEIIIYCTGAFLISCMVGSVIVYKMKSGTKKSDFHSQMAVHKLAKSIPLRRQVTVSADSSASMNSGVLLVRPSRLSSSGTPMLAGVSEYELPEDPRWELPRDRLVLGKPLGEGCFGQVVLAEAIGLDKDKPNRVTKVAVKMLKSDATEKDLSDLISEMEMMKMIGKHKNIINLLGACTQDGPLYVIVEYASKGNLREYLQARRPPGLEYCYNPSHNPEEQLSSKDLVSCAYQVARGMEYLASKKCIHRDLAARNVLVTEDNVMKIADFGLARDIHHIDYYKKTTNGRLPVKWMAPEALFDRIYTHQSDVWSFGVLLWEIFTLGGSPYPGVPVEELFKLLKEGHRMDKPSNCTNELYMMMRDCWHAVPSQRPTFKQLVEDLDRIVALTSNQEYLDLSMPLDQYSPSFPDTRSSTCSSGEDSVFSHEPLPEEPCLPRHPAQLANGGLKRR

[16] = biological target: Serine/threonine-protein kinase Sgk1 (Homo sapiens) (UniProt O00141); assay: Inhibition of SGK1 at 5 uM
Sequence of Serine/threonine-protein kinase Sgk1 (Homo sapiens) (O00141 whole entry): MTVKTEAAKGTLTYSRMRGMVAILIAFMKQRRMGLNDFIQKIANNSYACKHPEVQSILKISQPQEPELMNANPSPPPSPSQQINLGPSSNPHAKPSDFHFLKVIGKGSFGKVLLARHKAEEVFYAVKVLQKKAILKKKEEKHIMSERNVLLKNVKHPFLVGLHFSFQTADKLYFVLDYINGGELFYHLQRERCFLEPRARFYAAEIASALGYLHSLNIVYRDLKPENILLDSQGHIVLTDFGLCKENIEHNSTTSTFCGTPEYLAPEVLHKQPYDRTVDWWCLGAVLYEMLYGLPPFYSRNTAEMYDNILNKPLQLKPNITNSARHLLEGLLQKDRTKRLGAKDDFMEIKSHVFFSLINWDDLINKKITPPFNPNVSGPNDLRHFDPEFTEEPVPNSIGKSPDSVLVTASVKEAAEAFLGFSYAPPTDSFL

[17] = biological target: RAC-alpha serine/threonine-protein kinase (Homo sapiens) (UniProt P31749); assay: Inhibition of AKT1 at 5 uM
Sequence of RAC-alpha serine/threonine-protein kinase (Homo sapiens) (P31749 whole entry): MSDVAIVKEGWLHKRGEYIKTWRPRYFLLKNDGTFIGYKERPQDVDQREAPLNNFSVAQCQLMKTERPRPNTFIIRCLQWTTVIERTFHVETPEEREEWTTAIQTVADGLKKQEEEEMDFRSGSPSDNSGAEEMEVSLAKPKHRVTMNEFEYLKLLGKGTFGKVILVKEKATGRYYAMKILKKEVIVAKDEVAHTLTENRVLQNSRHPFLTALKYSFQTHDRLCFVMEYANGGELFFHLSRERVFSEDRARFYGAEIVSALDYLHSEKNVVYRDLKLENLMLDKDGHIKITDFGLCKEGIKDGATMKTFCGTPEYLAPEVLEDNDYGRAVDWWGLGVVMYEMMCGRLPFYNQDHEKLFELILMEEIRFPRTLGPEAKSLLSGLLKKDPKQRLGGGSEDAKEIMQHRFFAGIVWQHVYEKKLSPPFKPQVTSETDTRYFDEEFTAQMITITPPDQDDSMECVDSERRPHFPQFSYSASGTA

[18] = biological target: Interleukin-1 receptor-associated kinase 4 (Homo sapiens) (UniProt Q9NWZ3); assay: Inhibition of IRAK4 at 5 uM
[19] = biological target: Mitogen-activated protein kinase kinase kinase kinase 4 (Homo sapiens) (UniProt O95819); assay: Inhibition of HGK at 5 uM
Sequence of Mitogen-activated protein kinase kinase kinase kinase 4 (Homo sapiens) (O95819 2-1239 limits assumed): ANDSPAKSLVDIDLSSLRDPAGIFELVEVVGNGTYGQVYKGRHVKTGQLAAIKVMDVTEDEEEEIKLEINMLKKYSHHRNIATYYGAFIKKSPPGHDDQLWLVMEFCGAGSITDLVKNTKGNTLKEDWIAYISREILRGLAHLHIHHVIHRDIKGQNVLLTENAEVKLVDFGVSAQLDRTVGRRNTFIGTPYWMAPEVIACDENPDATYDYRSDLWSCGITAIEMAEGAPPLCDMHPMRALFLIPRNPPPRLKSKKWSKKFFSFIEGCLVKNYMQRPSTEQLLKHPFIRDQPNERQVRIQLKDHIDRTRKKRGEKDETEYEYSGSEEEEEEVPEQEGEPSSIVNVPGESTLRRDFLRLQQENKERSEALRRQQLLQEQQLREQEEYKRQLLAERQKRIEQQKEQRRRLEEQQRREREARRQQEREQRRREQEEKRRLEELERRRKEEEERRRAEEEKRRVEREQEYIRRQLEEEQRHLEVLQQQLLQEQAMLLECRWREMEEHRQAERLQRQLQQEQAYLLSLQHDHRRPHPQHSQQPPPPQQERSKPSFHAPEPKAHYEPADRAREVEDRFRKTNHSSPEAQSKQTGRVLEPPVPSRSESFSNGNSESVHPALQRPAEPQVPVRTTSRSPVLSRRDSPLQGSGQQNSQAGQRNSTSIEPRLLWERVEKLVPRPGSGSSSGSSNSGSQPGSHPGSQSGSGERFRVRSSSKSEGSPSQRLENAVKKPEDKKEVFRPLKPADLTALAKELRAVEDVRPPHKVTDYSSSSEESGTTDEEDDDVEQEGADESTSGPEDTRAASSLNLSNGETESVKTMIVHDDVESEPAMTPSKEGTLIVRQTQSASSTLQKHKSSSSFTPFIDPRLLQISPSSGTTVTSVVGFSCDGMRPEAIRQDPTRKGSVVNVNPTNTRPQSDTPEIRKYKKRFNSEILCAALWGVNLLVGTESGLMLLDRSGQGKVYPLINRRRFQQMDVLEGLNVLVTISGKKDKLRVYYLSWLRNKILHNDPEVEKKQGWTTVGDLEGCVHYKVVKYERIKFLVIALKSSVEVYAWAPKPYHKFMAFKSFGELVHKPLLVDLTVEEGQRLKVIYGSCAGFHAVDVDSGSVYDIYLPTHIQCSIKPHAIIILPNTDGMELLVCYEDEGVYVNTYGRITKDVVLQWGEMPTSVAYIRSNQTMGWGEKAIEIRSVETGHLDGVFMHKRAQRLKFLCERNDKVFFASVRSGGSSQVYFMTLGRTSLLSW

[20] = biological target: Rho-associated protein kinase 2 (Homo sapiens) (UniProt O75116); assay: Inhibition of ROCK2 at 5 uM
Sequence of Rho-associated protein kinase 2 (Homo sapiens) (O75116 whole entry, looked up): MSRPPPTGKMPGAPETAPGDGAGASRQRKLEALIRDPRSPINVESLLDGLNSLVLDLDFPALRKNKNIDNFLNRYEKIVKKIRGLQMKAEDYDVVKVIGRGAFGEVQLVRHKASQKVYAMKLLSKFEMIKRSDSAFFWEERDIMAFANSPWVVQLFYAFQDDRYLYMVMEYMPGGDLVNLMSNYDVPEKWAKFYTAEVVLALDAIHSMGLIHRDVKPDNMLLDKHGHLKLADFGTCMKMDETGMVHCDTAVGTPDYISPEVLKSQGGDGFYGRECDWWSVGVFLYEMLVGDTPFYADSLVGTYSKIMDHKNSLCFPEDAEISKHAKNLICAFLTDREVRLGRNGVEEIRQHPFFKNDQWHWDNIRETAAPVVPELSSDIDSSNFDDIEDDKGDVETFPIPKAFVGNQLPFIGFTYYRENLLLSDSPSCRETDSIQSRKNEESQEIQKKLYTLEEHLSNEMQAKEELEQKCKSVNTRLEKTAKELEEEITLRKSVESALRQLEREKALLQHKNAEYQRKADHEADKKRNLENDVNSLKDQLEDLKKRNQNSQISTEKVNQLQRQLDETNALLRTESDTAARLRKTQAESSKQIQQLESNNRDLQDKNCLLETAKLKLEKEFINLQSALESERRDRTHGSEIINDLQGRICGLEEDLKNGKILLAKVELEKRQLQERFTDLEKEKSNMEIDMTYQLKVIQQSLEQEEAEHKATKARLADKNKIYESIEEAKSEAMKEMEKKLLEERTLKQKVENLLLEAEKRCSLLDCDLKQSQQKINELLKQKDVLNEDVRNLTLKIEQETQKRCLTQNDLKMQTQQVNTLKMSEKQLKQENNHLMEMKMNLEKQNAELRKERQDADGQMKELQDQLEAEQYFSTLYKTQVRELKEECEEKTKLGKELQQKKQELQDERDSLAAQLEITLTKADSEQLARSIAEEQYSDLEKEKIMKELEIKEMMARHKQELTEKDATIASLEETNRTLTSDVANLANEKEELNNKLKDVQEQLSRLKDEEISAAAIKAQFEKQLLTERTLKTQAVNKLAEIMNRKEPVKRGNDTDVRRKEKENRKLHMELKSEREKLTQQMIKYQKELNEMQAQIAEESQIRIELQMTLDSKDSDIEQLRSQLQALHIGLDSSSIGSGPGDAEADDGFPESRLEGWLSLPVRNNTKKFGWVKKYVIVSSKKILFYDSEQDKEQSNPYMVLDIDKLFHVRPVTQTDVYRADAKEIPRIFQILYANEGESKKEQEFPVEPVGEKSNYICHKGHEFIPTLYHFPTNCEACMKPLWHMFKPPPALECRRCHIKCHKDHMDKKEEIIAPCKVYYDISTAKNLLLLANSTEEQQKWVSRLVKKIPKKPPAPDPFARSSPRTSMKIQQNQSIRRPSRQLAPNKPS

[21] = test system: Mus musculus; assay: Toxicity against mouse JC cells xenografted BALB/c mouse assessed as loss of body weight at 50 mg/kg, ip for 5 days per week; assay type: organism-based; design: dose 50 mg/kg, route intraperitoneal; conditions: in vivo, 120 h
[22] = test system: Mus musculus; assay: Toxicity in Swiss Webster mouse assessed as albumin level at 3 mg/kg, ip daily for 7 days measured after 7 days; assay type: organism-based; design: dose 3 mg/kg, route intraperitoneal; conditions: in vivo, 168 h
[23] = test system: Mus musculus; assay: Toxicity in Swiss Webster mouse assessed as creatinine level at 3 mg/kg, ip daily for 7 days measured after 7 days; assay type: organism-based; design: dose 3 mg/kg, route intraperitoneal; conditions: in vivo, 168 h
[24] = biological target: Ribosomal protein S6 kinase alpha-5 (Homo sapiens) (UniProt O75582); assay: Inhibition of MSK1 at 5 uM
[25] = test system: Mus musculus; assay: Toxicity in Swiss Webster mouse assessed as albumin level at 50 mg/kg, ip daily for 7 days measured after 7 days; assay type: organism-based; design: dose 50 mg/kg, route intraperitoneal; conditions: in vivo, 168 h
[26] = biological target: Serine/threonine-protein kinase pim-2 (Homo sapiens, UniProt Q9P1W9); assay: Inhibition of PIM2 at 5 uM
Sequence of Serine/threonine-protein kinase pim-2 (Q9P1W9 whole entry, looked up): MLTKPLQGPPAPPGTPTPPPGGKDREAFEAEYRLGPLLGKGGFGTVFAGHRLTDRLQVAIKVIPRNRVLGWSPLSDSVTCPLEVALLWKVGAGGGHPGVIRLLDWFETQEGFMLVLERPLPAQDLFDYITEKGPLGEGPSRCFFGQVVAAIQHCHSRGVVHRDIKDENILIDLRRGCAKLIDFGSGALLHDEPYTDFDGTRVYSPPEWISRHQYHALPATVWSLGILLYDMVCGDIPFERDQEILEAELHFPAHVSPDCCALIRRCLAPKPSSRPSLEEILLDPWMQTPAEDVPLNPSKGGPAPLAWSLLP

[27] = test system: Mus musculus; assay: Toxicity in Swiss Webster mouse assessed as phosphate level at 50 mg/kg, ip daily for 7 days measured after 7 days; assay type: organism-based; design: dose 50 mg/kg, route intraperitoneal; conditions: in vivo, 168 h
[28] = biological target: Serine/threonine-protein kinase MARK1 (Homo sapiens) (UniProt Q9P0L2); assay: Inhibition of MARK1 at 5 uM
[29] = test system: Mus musculus; assay: Toxicity in Swiss Webster mouse assessed as alanine aminotransferase level at 50 mg/kg, ip daily for 7 days measured after 7 days; assay type: organism-based; design: dose 50 mg/kg, route intraperitoneal; conditions: in vivo, 168 h
[30] = test system: Mus musculus; assay: Toxicity in Swiss Webster mouse assessed as alkaline phosphatase level at 10 mg/kg, ip daily for 7 days measured after 7 days; assay type: organism-based; design: dose 10 mg/kg, route intraperitoneal; conditions: in vivo, 168 h
[31] = test system: Mus musculus; assay: Toxicity in Swiss Webster mouse assessed as monocyte count at 10 mg/kg, ip daily for 7 days measured after 7 days; assay type: organism-based; design: dose 10 mg/kg, route intraperitoneal; conditions: in vivo, 168 h
[32] = test system: Mus musculus; assay: Toxicity in Swiss Webster mouse assessed as phosphate level at 10 mg/kg, ip daily for 7 days measured after 7 days; assay type: organism-based; design: dose 10 mg/kg, route intraperitoneal; conditions: in vivo, 168 h
[33] = biological target: Inhibitor of nuclear factor kappa-B kinase subunit beta (Homo sapiens) (UniProt O14920); assay: Inhibition of IKK-beta at 5 uM
[34] = biological target: Protein kinase C zeta type (Homo sapiens) (UniProt Q05513); assay: Inhibition of PKCzeta at 5 uM
[35] = biological target: Tyrosine-protein kinase SYK (Homo sapiens) (UniProt P43405); assay: Inhibition of SYK at 5 uM
[36] = test system: Mus musculus; assay: Toxicity in Swiss Webster mouse assessed as blood urea nitrogen level at 50 mg/kg, ip daily for 7 days measured after 7 days; assay type: organism-based; design: dose 50 mg/kg, route intraperitoneal; conditions: in vivo, 168 h
[37] = test system: Mus musculus; assay: Toxicity in Swiss Webster mouse assessed as alanine aminotransferase level at 10 mg/kg, ip daily for 7 days measured after 7 days; assay type: organism-based; design: dose 10 mg/kg, route intraperitoneal; conditions: in vivo, 168 h
[38] = test system: Mus musculus; assay: Toxicity in Swiss Webster mouse assessed as K+ level at 10 mg/kg, ip daily for 7 days measured after 7 days; assay type: organism-based; design: dose 10 mg/kg, route intraperitoneal; conditions: in vivo, 168 h
[39] = Antitumor activity against mouse JC cells xenografted BALB/c mouse assessed as tumor growth inhibition at 50 mg/kg, ip for 5 days per week; assay type: functional; design: scale not given: the % may be the effect or the level left; conditions: route intraperitoneal
Method in brief: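 Syngeneic model: female Balb/c mice were implanted subcutaneously with 1 × 10⁶ JC murine mammary adenocarcinoma cells in PBS. Once tumors were palpable, mice were randomized into groups. They received intraperitoneal injections once daily, five days per week, of either vehicle (50% DMSO : 50% PBS) or 50 mg/kg. Tumor volume was taken as (L × W²)/2. n = 5 mice per group; mean ± standard error.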

[40] = biological target: Tyrosine-protein kinase Lck (Homo sapiens) (UniProt P06239); assay: Inhibition of LCK at 5 uM
[41] = biological target: Serine/threonine-protein kinase Chk2 (Homo sapiens) (UniProt O96017); assay: Inhibition of CHK2 at 5 uM
[42] = biological target: 5'-AMP-activated protein kinase subunit beta-1 (Homo sapiens) (UniProt Q9Y478); assay: Inhibition of AMPK at 5 uM
[43] = test system: Mus musculus; assay: Toxicity in Swiss Webster mouse assessed as granulocyte count at 3 mg/kg, ip daily for 7 days measured after 7 days; assay type: organism-based; design: dose 3 mg/kg, route intraperitoneal; conditions: in vivo, 168 h
[44] = test system: Mus musculus; assay: Toxicity in Swiss Webster mouse assessed as blood urea nitrogen level at 3 mg/kg, ip daily for 7 days measured after 7 days; assay type: organism-based; design: dose 3 mg/kg, route intraperitoneal; conditions: in vivo, 168 h
[45] = test system: Mus musculus; assay: Toxicity in Swiss Webster mouse assessed as granulocyte count at 50 mg/kg, ip daily for 7 days measured after 7 days; assay type: organism-based; design: dose 50 mg/kg, route intraperitoneal; conditions: in vivo, 168 h
[46] = biological target: MAP kinase-activated protein kinase 5 (Homo sapiens) (UniProt Q8IW41); assay: Inhibition of PRAK at 5 uM

Sequence of Glycogen synthase kinase-3 beta (Homo sapiens) (P49841 whole entry, looked up): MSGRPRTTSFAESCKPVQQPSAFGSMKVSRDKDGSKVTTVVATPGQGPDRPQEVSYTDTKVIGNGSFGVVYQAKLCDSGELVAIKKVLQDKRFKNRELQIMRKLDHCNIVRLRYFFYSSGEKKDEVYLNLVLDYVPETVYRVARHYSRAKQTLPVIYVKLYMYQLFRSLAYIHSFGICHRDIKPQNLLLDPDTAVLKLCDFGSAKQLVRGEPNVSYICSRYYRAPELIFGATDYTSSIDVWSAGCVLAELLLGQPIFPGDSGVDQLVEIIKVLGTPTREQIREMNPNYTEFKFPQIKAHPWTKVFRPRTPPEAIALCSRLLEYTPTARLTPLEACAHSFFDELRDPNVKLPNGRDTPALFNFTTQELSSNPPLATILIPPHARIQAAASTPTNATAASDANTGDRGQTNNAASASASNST

SMILES: CCCOc1ccc(/C=C2\SC(=O)NC2=O)cc1
- inhibition [1]: -6%
- inhibition [2]: 3%
- inhibition [3]: -1%
- Activity [4]: 85 U/L
- inhibition [5]: 8%
- inhibition [6]: -3%
- Activity [7]: 0.11 ×10⁹ /L
- Activity [8]: 3.5 ×10⁹ /L
- Activity [9]: 0.61 ×10⁹ /L
- Activity [10]: 150 mmol/L
- inhibition [11]: 7%
- Activity [12]: 11.7 g/dL
- inhibition [13]: -2%
- inhibition [14]: -1%
- inhibition [15]: 1%
- inhibition [16]: 5%
- inhibition [17]: 6%
- inhibition [18]: 5%
- inhibition [19]: 9%
- inhibition [20]: 5%
- Activity [21]: Non-toxic
- Activity [22]: 3.3 g/dL
- Activity [23]: 0.2 mg/dL
- inhibition [24]: -1%
- Activity [25]: 2.6 g/dL
- inhibition [26]: 62%
- Activity [27]: 5.5 mg/dL
- inhibition [28]: -6%
- Activity [29]: 37 U/L
- Activity [30]: 85 U/L
- Activity [31]: 0.08 ×10⁹ /L
- Activity [32]: 5.7 mg/dL
- inhibition [33]: 10%
- inhibition [34]: 3%
- inhibition [35]: -3%
- Activity [36]: 14 mg/dL
- Activity [37]: 44 U/L
- Activity [38]: 7.2 mmol/L
- Activity [39]: 50%
- inhibition [40]: 3%
- inhibition [41]: 4%
- inhibition [42]: 7%
- Activity [43]: 0.01 ×10⁹ /L
- Activity [44]: 17 mg/dL
- Activity [45]: 0.08 ×10⁹ /L
- inhibition [46]: 4%
